According to ChEMBL document CHEMBL1177816, “Epsilon substituted lysinol derivatives as HIV-1 protease inhibitors” (Bioorg Med Chem Lett, 2010):

How the values were obtained:
[1] = test system: Human immunodeficiency virus 1; assay: Antiviral activity against HIV1 3B infected in human MT4 cells assessed as inhibition of viral spread after 3 days by p24 antigen ELISA in presence of 10% fetal bovine serum; format: functional
How it was run: (§1)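 MT-4 cells kept in RPMI 1640 with 10% heat-inactivated FBS were infected en masse with HIV-1 IIIb at multiplicity 0.01 for 24 h, then washed and plated. Serial twofold inhibitor dilutions were added and cultures ran 3 more days. Spread was read by p24 core antigen ELISA. Line 2 used 10% FBS; line 3 used cells resuspended in 50% normal human serum, giving a serum-adjusted IC95.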

[2] = test system: Human immunodeficiency virus 1; assay: Antiviral activity against HIV1 3B infected in human MT4 cells assessed as inhibition of viral spread after 3 days by p24 antigen ELISA in presence of 50% normal human serum; format: functional; how it was run: as §1
[3] = target: Protease (Human immunodeficiency virus 1, UniProt Q9YQ12); assay: Inhibition of HIV1 protease
[4] = Trough plasma concentration in Beagle dog at 4 mg/kg after 24 hrs; format: ADME, organism-based, Canis lupus familiaris; parameters: dose 4 mg/kg
How it was run: (§2)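 Beagle dogs received 4 mg/kg orally in PEG 400. Plasma drug levels (nM) were measured over 24 h, including the 24 h trough, and oral half-life was calculated from the plasma concentration profile.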

[5] = AUC in Beagle dog at 4 mg/kg, po; format: ADME, organism-based, Canis lupus familiaris; parameters: dose 4 mg/kg, route oral; conditions: plasma; how it was run: as §2
[6] = Half life in Beagle dog at 4 mg/kg, po; format: ADME, organism-based, Canis lupus familiaris; parameters: dose 4 mg/kg, route oral; conditions: in vivo; how it was run: as §2

Protease, sequence (Q9YQ12 whole entry): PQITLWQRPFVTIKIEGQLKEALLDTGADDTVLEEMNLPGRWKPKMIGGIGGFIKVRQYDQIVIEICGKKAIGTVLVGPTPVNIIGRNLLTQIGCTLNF

SMILES	Inhibition of viral spread [1] [nM]	Virucidal [2] [nM]	IC50 [3] [nM]	concentration at 24 h [4] [nM]	AUC [5] [µM·h]	half-life [6] [h]
COC(=O)N[C@H](C(=O)NCCCC[C@@H](CO)N(CCC(C)C)S(=O)(=O)c1ccc(N)cc1)C(c1ccccc1)c1ccccc1	12	130	0.03			
COC(=O)N[C@H](C(=O)N[C@@H](C)CCC[C@@H](CO)N(CCC(C)C)S(=O)(=O)c1ccc(N)cc1)C(c1ccccc1)c1ccccc1	6.6	120		2	0.32	
COC(=O)N[C@H](C(=O)N[C@H](C)CCC[C@@H](CO)N(CCC(C)C)S(=O)(=O)c1ccc(N)cc1)C(c1ccccc1)c1ccccc1	98		0.4			
CC[C@@H](CCC[C@@H](CO)N(CCC(C)C)S(=O)(=O)c1ccc(N)cc1)NC(=O)[C@@H](NC(=O)OC)C(c1ccccc1)c1ccccc1	10	74	0.016	5.1	1.05	6
CCC[C@@H](CCC[C@@H](CO)N(CCC(C)C)S(=O)(=O)c1ccc(N)cc1)NC(=O)[C@@H](NC(=O)OC)C(c1ccccc1)c1ccccc1	56		0.1			
COC(=O)N[C@H](C(=O)N[C@@H](CCC[C@@H](CO)N(CCC(C)C)S(=O)(=O)c1ccc(N)cc1)C(C)C)C(c1ccccc1)c1ccccc1	37		0.1			
COC(=O)N[C@H](C(=O)N[C@H](CO)CCC[C@@H](CO)N(CCC(C)C)S(=O)(=O)c1ccc(N)cc1)C(c1ccccc1)c1ccccc1	230		0.013			
COC(=O)N[C@H](C(=O)NCCCC[C@@H](CO)N(CC(C)C)S(=O)(=O)c1ccc(N)cc1)C(c1ccccc1)c1ccccc1 [PPL-100]			0.5			
